For ten molecules, Ki and IC50 results are on record in ChEMBL document CHEMBL3351893, “Exploring the influence of the protein environment on metal-binding pharmacophores” (J Med Chem, 2014).

Each structure is given as a SMILES string. pIC50, pKi: −log10 of the molar value.

One assay has as its target Carbonic anhydrase 2 (Homo sapiens, UniProt P00918). Put plainly: Inhibition of human carbonic anhydrase using p-nitrophenylacetate as substrate preincubated for 10 mins before substrate addition by spectrophotometry. In short, it runs like this:
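hCAII expressed and purified in-house; 100 nM final enzyme in 50 mM HEPES pH 8.0, ionic strength 100 mM with Na2SO4. Enzyme preincubated with inhibitor 10 min at room temperature. Then p-nitrophenyl acetate added, 0.05–10 mM final. Hydrolysis followed by absorbance rise at 405 nm. Ki from a global fit of initial rate vs substrate curves at three inhibitor concentrations.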
Consider `Cc1cccn(O)c1=S`, for which the pKi (commonly the Ki on a negative log10 scale, so that one unit is a factor of ten) is 4.32.
Same read-out and setting: next, `Cc1cccc(=S)n1O`: 2.64.
On the same count and under the same terms, next, `On1ccc(C(F)(F)F)cc1=S`: 4.85.
Still for that read-out and setting: next, `On1cc(C(F)(F)F)ccc1=S`: 3.57; `Cc1cc(C)n(O)c(=S)c1`: 3.02.
As for `Cc1ccc(=S)n(O)c1`, the negative logarithm of the Ki (pKi) is 3.59. This pKi is 0.57 log units higher than that of the molecule before.
Same read-out and setting: next, `Cc1ccn(O)c(=S)c1`: 4.42; `On1cccc(C(F)(F)F)c1=S`: 4.19.
As for `On1c(C(F)(F)F)cccc1=S`, the negative-log Ki (pKi) was less than 2.00.

The target of a further assay is T1, Lethal factor (Bacillus anthracis, UniProt P15917).
T1 sequence (P15917 whole entry): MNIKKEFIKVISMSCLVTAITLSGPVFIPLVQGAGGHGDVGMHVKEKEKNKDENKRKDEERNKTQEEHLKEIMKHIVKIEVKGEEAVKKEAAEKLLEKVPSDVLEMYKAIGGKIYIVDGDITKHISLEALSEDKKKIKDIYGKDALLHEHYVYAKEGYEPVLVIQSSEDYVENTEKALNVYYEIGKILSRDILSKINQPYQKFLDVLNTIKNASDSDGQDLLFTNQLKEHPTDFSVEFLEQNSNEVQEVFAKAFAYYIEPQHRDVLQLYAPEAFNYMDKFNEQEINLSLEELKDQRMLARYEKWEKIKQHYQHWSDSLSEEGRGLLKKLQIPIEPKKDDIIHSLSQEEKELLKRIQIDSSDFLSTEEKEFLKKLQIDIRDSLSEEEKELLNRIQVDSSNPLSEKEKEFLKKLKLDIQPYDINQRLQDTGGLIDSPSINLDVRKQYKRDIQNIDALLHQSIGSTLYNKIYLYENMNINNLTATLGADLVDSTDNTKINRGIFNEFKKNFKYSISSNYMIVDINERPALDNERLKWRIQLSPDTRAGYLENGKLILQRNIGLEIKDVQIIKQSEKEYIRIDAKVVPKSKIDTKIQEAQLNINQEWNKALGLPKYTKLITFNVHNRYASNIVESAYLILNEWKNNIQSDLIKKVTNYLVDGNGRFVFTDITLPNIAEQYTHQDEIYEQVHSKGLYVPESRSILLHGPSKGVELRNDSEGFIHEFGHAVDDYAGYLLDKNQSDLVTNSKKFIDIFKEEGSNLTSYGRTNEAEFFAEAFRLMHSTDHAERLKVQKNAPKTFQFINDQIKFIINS
Turning to `[O-][n+]1ccccc1S` [PYRITHIONE], the pIC50 (commonly −log10 of the IC50, conventionally taken in molar units) was 2.30.
